Screening data: PubChem BioAssay, several laboratories
TRPC4 block: blocks the mouse TRPC4 cation channel; hit rate 0.39% among 300,000; AID 2247; HEK293 TRPC4beta/mu-opioid, DAMGO-evoked Fluo4 calcium flux; stronger effect = lower value; B-score at 10 µM; Q9QUQ5;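 active = B-score over 3 SD under the library average, no early fluorescence shift, positive overall ratio signal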
Target sequence (Q9QUQ5 whole entry, looked up): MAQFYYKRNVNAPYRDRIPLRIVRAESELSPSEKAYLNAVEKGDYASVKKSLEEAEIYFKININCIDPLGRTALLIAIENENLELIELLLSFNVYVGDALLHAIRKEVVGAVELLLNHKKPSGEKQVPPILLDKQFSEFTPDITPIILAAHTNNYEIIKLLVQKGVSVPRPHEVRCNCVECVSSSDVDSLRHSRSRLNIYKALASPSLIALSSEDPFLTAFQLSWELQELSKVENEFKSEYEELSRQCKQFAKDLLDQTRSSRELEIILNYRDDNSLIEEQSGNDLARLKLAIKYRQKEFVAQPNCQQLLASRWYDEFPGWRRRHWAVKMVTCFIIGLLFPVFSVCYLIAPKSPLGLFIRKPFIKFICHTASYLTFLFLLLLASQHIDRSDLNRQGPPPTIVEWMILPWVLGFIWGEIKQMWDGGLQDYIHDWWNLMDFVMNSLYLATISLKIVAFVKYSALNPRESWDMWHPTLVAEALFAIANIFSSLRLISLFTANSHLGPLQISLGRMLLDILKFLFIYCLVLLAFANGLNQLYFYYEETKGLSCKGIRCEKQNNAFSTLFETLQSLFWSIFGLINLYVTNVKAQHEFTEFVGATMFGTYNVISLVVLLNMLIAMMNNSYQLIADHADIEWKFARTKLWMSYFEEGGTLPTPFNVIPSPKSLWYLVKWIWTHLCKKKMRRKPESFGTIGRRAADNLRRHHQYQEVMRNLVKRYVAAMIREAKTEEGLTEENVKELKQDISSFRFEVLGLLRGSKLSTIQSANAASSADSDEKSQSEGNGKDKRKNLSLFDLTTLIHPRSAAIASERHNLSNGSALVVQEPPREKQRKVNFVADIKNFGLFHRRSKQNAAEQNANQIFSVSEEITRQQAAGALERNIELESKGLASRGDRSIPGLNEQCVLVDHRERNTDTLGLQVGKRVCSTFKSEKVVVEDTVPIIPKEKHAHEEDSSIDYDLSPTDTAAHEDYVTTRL
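Assay system: HEK293 cells with stable TRPC4beta plus mu-opioid receptor expression. Dosing: single dose. Measured by: Fluo4 Ca2+ flux fluorescence. Also added: DAMGO in two steps, submaximal then maximal. Read-out: B score from integrated Fluo4 fluorescence ratio.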
TRPC4 potent: allosteric potentiators of mouse TRPC4 channel; Q9QUQ5; HEK293 TRPC4beta/mu-opioid, DAMGO EC20, Fluo-4 Ca2+ flux; stronger effect = higher value; B-score at 10 µM; hit rate 0.42% among 310,000;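 active = B-score of calcium response area above 5 SD of library B-scores, with initial fluorescence ratio within 5 SD of library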;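 note: B-score of integrated fluorescence ratio over time as area under calcium response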
TRPC6 inh: mouse TRPC6 channel inhibition. Q61143. HEK293-TRPC6, membrane potential dye, ACh-evoked depolarization; stronger effect = lower value. B-score at 10 µM. hit rate 1.1% among 310,000. AID 2553;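 active = B-score under library mean minus 3 SD, initial fluorescence not abnormally high, positive integrated signal ratio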;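 note: B-score derived from integrated fluorescence ratio over the kinetic read; more negative B-score means stronger inhibition of depolarization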
FID counter: counter-screen for HCV NS3 helicase inhibitors: DNA intercalator displacement | DNA fluorescent intercalator displacement, fluorescence | inhibition, % at 7.9 µM | hit rate 0.17% among 290,000 | AID 1845; in the data active = inhibition above about 37%;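 note: 0% = vehicle and 100% = reference compound; higher means more ethidium bromide displaced from hairpin DNA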
TRPC6 activator: activators of mouse TRPC6 channel. B-score at 10 µM. hit rate 0.13% among 310,000. HEK293-TRPC6 membrane potential dye fluorescence; stronger effect = higher value. AID 2550. Q61143;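 active = B-score of the integrated fluorescence ratio above library mean plus 3 SD, and starting fluorescence ratio within library mean plus 5 SD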;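 note: higher score means more depolarization so channel activation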
TRPC4 agonist: activators of mouse TRPC4 channel. B-score at 10 µM. HEK293 TRPC4beta/mu-opioid, Fluo4 calcium fluorescence; stronger effect = higher value. hit rate 0.49% among 310,000;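 active = B-score above 5 SD of library B-scores, and initial fluorescence ratio not above library mean plus 5 SD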;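 note: positive B-score marks a calcium rise read as TRPC4 activation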
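Assay system: HEK293 stable line with TRPC4beta plus mu-opioid receptor; schedule: 45 min room-temperature Fluo4 loading, 110 s read; technique: kinetic Fluo4 calcium fluorescence; evaluation: integrated baseline-normalised fluorescence ratio, converted to per-well B score; controls: buffer (low) and maximal DAMGO (high)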
Active calls of the source: *; i = inactive; · = no result given. Only some compounds are listed: those with a hit (about 2.3% of all), similar ones and a draw of the others.

SMILES	TRPC4 block	TRPC4 potent	TRPC6 inh	FID counter	TRPC6 activator	TRPC4 agonist
CC1(c2ccccc2)CC(C)(C)N(C(=O)C2CCCO2)c2ccccc21 (configuration not stated)	-7*	i	i	-16.8	i	i
O=C(c1ccc(Cl)s1)N1CCN(C23CC4CC(CC(C4)C2)C3)CC1	i	i	i	1.8	i	i
CCN1CCC(NC(=O)Nc2ccc(F)cc2)CC1	i	i	i	10.3	i	i
NC(=O)c1nsc(C(=O)N(Cc2ccco2)C(C(=O)NCc2ccc(F)cc2)c2ccc(O)cc2)c1N (configuration not stated)	-6*	i	i	-13.4	i	i
Cc1nnc(C)n1/N=C/c1c(O)ccc2ccccc12	i	i	i	-2.6	i	i
O=C1/C(=C/c2ccc([N+](=O)[O-])cc2)C=C(c2ccccc2)N1c1ccc(O)cc1	i	i	-5.2*	0.3	i	i
CCOC(=O)c1sc(NC(=O)C2CC(=O)N(c3ccc(OCC)cc3)C2)nc1C (configuration not stated)	i	i	i	-26.6	i	i
CCCN(CCC)CCCNC(=O)C1CCC(CNS(=O)(=O)c2cccc3nsnc23)CC1 (configuration not stated)	i	i	i	5.9	i	103*
Cc1ccc2c(c1)c1c3n2CCN(CC(O)CNC(C)C)C3CCC1 (configuration not stated)	i	i	i	44.8*	i	i
Cc1nc2c(C(=O)NCc3ccco3)cnn2c(C)c1Cc1ccc(F)cc1Cl	i	i	i	-8.5	i	i
COc1ccc(C(=O)NC(=S)NNC(=O)c2ccc(C)cc2)cc1	i	i	i	·	i	189*
CC1(C)C(=O)CC[C@]2(C)C3C(=O)C=C4[C@H]5C[C@@](C)(C(=O)O)CC[C@]5(C)CC[C@]4(C)[C@]3(C)CC[C@@H]12 (some centres not stated)	i	i	i	·	i	i
COc1ccc(C(C(=O)NC2CCCCC2)N(Cc2ccco2)C(=O)c2snc(C(N)=O)c2N)cc1 (configuration not stated)	i	i	i	-31.1	i	i
CC1(c2ccc(OC(F)F)cc2)NC(=O)N(CC(=O)Nc2ccc(OC(F)F)cc2)C1=O (configuration not stated)	i	i	i	-1.9	i	54*
O=C(CN1C(=O)COc2ccccc21)NCCCN1CCN(c2ccccc2F)CC1	i	i	i	37.2*	i	i
O=C(NCc1ccccn1)C1CCN(Cc2cnn(-c3ccccc3)c2-n2cccc2)CC1	i	i	i	1.1	i	i
Cc1ccc(C(C(=O)NCc2ccc(F)cc2)N(Cc2ccco2)C(=O)c2snc(C(N)=O)c2N)o1 (configuration not stated)	i	i	i	-31.4	i	i
O=C(CN1CCC(C(=O)c2ccc3c(c2)OCCO3)CC1)Nc1ccccc1C(F)(F)F	i	i	i	-23.4	i	i
O=C(CC(=O)c1c(F)cccc1Cl)c1ccccc1O	i	i	i	-7.7	i	84*
Cc1[nH]c2ccccc2c1C(=O)C(=O)NC1CC1	i	i	i	-8.7	i	i
Cc1cc(OCCN2CCCCC2)nc2ccccc12	i	17*	i	2.5	i	i
O=C(CSc1nnc(-c2ccccc2)o1)c1ccc2c(c1)OCCO2	-6*	i	i	-0.5	i	i
O=C(COC(=O)CNC(=O)c1ccc(Cl)cc1Cl)Nc1cccc(S(=O)(=O)N2CCCC2)c1	i	i	i	·	i	i
CCC(C)[C@H](NC(=O)[C@@H]1Cc2c([nH]c3ccccc23)C2c3ccccc3C(=O)N21)C(=O)NCC1CCCO1 (some centres not stated)	i	i	i	-41.3	i	i
CC1CCCCC1NC(=O)c1ccc(NC2=NC3CS(=O)(=O)CC3S2)cc1 (configuration not stated)	i	i	i	-8.4	i	i
COc1ccc(CN2CCC(N(CCc3ccccc3)Cc3ccccc3)CC2)c(OC)c1	i	i	i	29.5	i	143*
CCCc1nnc(NC(=O)CCC(=O)N2CCN(Cc3cc(F)ccc3OC)CC2)s1	i	i	i	-18.3	i	i
